Assay results from paper PMC9623233 (Clinical Cancer Research, 2022).

Assay: Phase I safety and tolerability: adverse events
Type: in vivo, human
Procedure, shortened: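 Open-label 3+3 escalation of intravenous test compound. Each 4-week cycle was four weekly or two biweekly doses; later arms were biweekly with dexamethasone prophylaxis, or every 3 weeks. AEs were graded by NCI CTCAE v4.0, with laboratory tests, pulmonary function (entry FVC >70%, DLCOc >60%), vital signs, ECG and examination. DLT window: two cycles (8 weeks; 6 weeks for 3-weekly dosing).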

[1] = 12 mg/m^2/q2Wk expansion, worst grade G1
[2] = 12 mg/m^2/q2Wk expansion, worst grade G2
[3] = 12 mg/m^2/q2Wk expansion, worst grade G3
[4] = 12 mg/m^2/q2Wk with and without steroid, Total, all grades
[5] = 12 mg/m^2/q2Wk-steroid expansion, worst grade G1
[6] = 12 mg/m^2/q2Wk-steroid expansion, worst grade G2
[7] = 12 mg/m^2/q2Wk-steroid expansion, worst grade G3

SMILES: C#CCN(c1ccc(C(=O)N[C@@H](CCC(=O)N[C@H](CCC(=O)O)C(=O)O)C(=O)O)cc1)[C@H]1CCc2cc3nc(CO)[nH]c(=O)c3cc21 [CT900, N-[4-[2-propyn-1-yl[(6S)-4,6,7,8-tetrahydro-2-(hydroxymethyl)-4-oxo-3H-cyclopenta [g]quinazolin-6-yl]amino]benzoyl]-l-gamma-glutamyl-D-glutamic acid]
- Anemia, treatment-related [1]: 2 (8) n (%)
- Aspartate aminotransferase increased, treatment-related [1]: 3 (12) n (%)
- Chills, treatment-related [1]: 2 (8) n (%)
- Cough, treatment-related [1]: 8 (32) n (%)
- Decreased appetite, treatment-related [1]: 3 (12) n (%)
- Diarrhea, treatment-related [1]: 4 (16) n (%)
- Fatigue, treatment-related [1]: 12 (48) n (%)
- Nausea, treatment-related [1]: 8 (32) n (%)
- Pneumonitis, treatment-related [1]: 0 (0) n (%)
- Pyrexia, treatment-related [1]: 3 (12) n (%)
- Vomiting, treatment-related [1]: 4 (16) n (%)
- Anemia, treatment-related [2]: 2 (8) n (%)
- Aspartate aminotransferase increased, treatment-related [2]: 1 (4) n (%)
- Chills, treatment-related [2]: 1 (4) n (%)
- Cough, treatment-related [2]: 0 (0) n (%)
- Decreased appetite, treatment-related [2]: 0 (0) n (%)
- Diarrhea, treatment-related [2]: 1 (4) n (%)
- Fatigue, treatment-related [2]: 1 (4) n (%)
- Nausea, treatment-related [2]: 4 (16) n (%)
- Pneumonitis, treatment-related [2]: 4 (16) n (%)
- Pyrexia, treatment-related [2]: 0 (0) n (%)
- Vomiting, treatment-related [2]: 0 (0) n (%)
- Anemia, treatment-related [3]: 0 (0) n (%)
- Aspartate aminotransferase increased, treatment-related [3]: 0 (0) n (%)
- Chills, treatment-related [3]: 0 (0) n (%)
- Cough, treatment-related [3]: 0 (0) n (%)
- Decreased appetite, treatment-related [3]: 0 (0) n (%)
- Diarrhea, treatment-related [3]: 1 (4) n (%)
- Fatigue, treatment-related [3]: 0 (0) n (%)
- Nausea, treatment-related [3]: 0 (0) n (%)
- Pneumonitis, treatment-related [3]: 0 (0) n (%)
- Pyrexia, treatment-related [3]: 0 (0) n (%)
- Vomiting, treatment-related [3]: 0 (0) n (%)
- Anemia, treatment-related [4]: 8 (20) n (%)
- Aspartate aminotransferase increased, treatment-related [4]: 7 (18) n (%)
- Chills, treatment-related [4]: 4 (10) n (%)
- Cough, treatment-related [4]: 9 (23) n (%)
- Decreased appetite, treatment-related [4]: 4 (10) n (%)
- Diarrhea, treatment-related [4]: 9 (23) n (%)
- Fatigue, treatment-related [4]: 21 (53) n (%)
- Nausea, treatment-related [4]: 16 (40) n (%)
- Pneumonitis, treatment-related [4]: 8 (20) n (%)
- Pyrexia, treatment-related [4]: 7 (18) n (%)
- Vomiting, treatment-related [4]: 4 (10) n (%)
- Anemia, treatment-related [5]: 1 (6.7) n (%)
- Aspartate aminotransferase increased, treatment-related [5]: 3 (20) n (%)
- Chills, treatment-related [5]: 1 (6.7) n (%)
- Cough, treatment-related [5]: 1 (6.7) n (%)
- Decreased appetite, treatment-related [5]: 1 (6.7) n (%)
- Diarrhea, treatment-related [5]: 2 (13.3) n (%)
- Fatigue, treatment-related [5]: 6 (40) n (%)
- Nausea, treatment-related [5]: 4 (26.7) n (%)
- Pneumonitis, treatment-related [5]: 1 (6.7) n (%)
- Pyrexia, treatment-related [5]: 4 (26.7) n (%)
- Vomiting, treatment-related [5]: 0 (0) n (%)
- Anemia, treatment-related [6]: 1 (6.7) n (%)
- Aspartate aminotransferase increased, treatment-related [6]: 0 (0) n (%)
- Chills, treatment-related [6]: 0 (0) n (%)
- Cough, treatment-related [6]: 0 (0) n (%)
- Decreased appetite, treatment-related [6]: 0 (0) n (%)
- Diarrhea, treatment-related [6]: 0 (0) n (%)
- Fatigue, treatment-related [6]: 2 (13.3) n (%)
- Nausea, treatment-related [6]: 0 (0) n (%)
- Pneumonitis, treatment-related [6]: 3 (20) n (%)
- Pyrexia, treatment-related [6]: 0 (0) n (%)
- Vomiting, treatment-related [6]: 0 (0) n (%)
- Anemia, treatment-related [7]: 2 (13.3) n (%)
- Aspartate aminotransferase increased, treatment-related [7]: 0 (0) n (%)
- Chills, treatment-related [7]: 0 (0) n (%)
- Cough, treatment-related [7]: 0 (0) n (%)
- Decreased appetite, treatment-related [7]: 0 (0) n (%)
- Diarrhea, treatment-related [7]: 1 (6.7) n (%)
- Fatigue, treatment-related [7]: 0 (0) n (%)
- Nausea, treatment-related [7]: 0 (0) n (%)
- Pneumonitis, treatment-related [7]: 0 (0) n (%)
- Pyrexia, treatment-related [7]: 0 (0) n (%)
- Vomiting, treatment-related [7]: 0 (0) n (%)
- Drug-related, predominantly low-grade pneumonitis (all patients, 10/109): 9%
- Fatal pneumonitis (during the trial): no cases of fatal pneumonitis
- Recommended phase II dose/schedule (intravenous): 12 mg/m^2/q2Wk
- Drug-related NCI CTCAE ≥grade 3 events (qWk schedule 1-6 mg/m^2, 21 patients: anemia, cellulitis, pneumonitis): three
